Test results reported in ChEMBL document CHEMBL4049390, “Combination of amino acid/dipeptide with ligustrazine-betulinic acid as antitumor agents” (Eur J Med Chem, 2017).
Activity calls are given as the source filed them. The rule behind the calls is not given here.

How the values were obtained:
[1] = tested on: HepG2; assay: Induction of apoptosis in human HepG2 cells assessed as late apoptotic cells at 3 uM after 72 hrs by Annexin-V-FITC/propidium iodide staining based flow cytometry (reference value: 2.6%); assay type: functional
[2] = tested on: HepG2; assay: Induction of apoptosis in human HepG2 cells assessed as necrotic cells at 2 uM after 72 hrs by Annexin-V-FITC/propidium iodide staining based flow cytometry (reference value: 0.5%); assay type: functional
[3] = tested on: HepG2; assay: Induction of apoptosis in human HepG2 cells assessed as early apoptotic cells at 4 uM after 72 hrs by Annexin-V-FITC/propidium iodide staining based flow cytometry (reference value: 3.7%); assay type: functional
[4] = tested on: HepG2; assay: Induction of apoptosis in human HepG2 cells assessed as late apoptotic cells at 2 uM after 72 hrs by Annexin-V-FITC/propidium iodide staining based flow cytometry (reference value: 2.6%); assay type: functional
[5] = tested on: HeLa; assay: Potency index, ratio of cisplatin IC50 to compound IC50 for human HeLa cells; assay type: functional
Outline: (§1)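 Ratios were calculated from MTT IC50 values (72 h exposure, A490 read-out, n = 3). Potency index = cisplatin IC50 / compound IC50. Therapeutic index = MDCK IC50 / tumour-line IC50.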

[6] = tested on: HepG2; assay: Induction of apoptosis in human HepG2 cells assessed as early apoptotic cells at 2 uM after 72 hrs by Annexin-V-FITC/propidium iodide staining based flow cytometry (reference value: 3.7%); assay type: functional
[7] = tested on: A549; assay: Antiproliferative activity against human A549 cells after 72 hrs by MTT assay; assay type: functional, cell-based; conditions: A549, 72 h
Outline: (§2)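 MTT assay. Log-phase cells were seeded at 3×10^3 cells/well and left overnight, then exposed to serial dilutions of compound (DMSO solutions) for 72 h in RPMI 1640 with 10% heat-inactivated FBS at 37 °C, 5% CO2. MTT (5 mg/mL, 20 µL) was added for 4 h at 37 °C and the formazan dissolved in DMSO. A490 was read. % inhibition = (1 − sample OD/control OD)×100; IC50 is the 50% growth-inhibition concentration. Triplicates, n = 3 independent experiments.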

[8] = tested on: HeLa; assay: Antiproliferative activity against human HeLa cells after 72 hrs by MTT assay; assay type: functional, cell-based; outline: as §2
[9] = tested on: HT-29; assay: Potency index, ratio of cisplatin IC50 to compound IC50 for human HT-29 cells; assay type: functional; outline: as §1
[10] = tested on: HepG2; assay: Induction of apoptosis in human HepG2 cells assessed as viable cells at 2 uM after 72 hrs by Annexin-V-FITC/propidium iodide staining based flow cytometry (reference value: 93.2%); assay type: functional; conditions: HepG2, 72 h, read-out: Activity
[11] = tested on: HepG2; assay: Induction of apoptosis in human HepG2 cells assessed as disruption of mitochondrial membrane potential by measuring mean fluorescence intensity at 2 uM after 72 hrs by Rh123 staining based flow cytometry (reference value: 26410); assay type: functional
[12] = tested on: HT-29; assay: Antiproliferative activity against human HT-29 cells after 72 hrs by MTT assay; assay type: functional, cell-based; conditions: HT-29, 72 h; outline: as §2
[13] = tested on: HepG2; assay: Induction of apoptosis in human HepG2 cells after 72 hrs by Annexin-V-FITC/propidium iodide staining based flow cytometry; assay type: functional, cell-based
[14] = tested on: MDCK; assay: Antiproliferative activity against MDCK cells after 72 hrs by MTT assay; assay type: cell-based; conditions: Canis lupus familiaris; outline: as §2
[15] = tested on: HepG2; assay: Induction of apoptosis in human HepG2 cells assessed as formation of apoptotic bodies after 72 hrs by DAPI staining based fluorescent microscopic method; assay type: functional, cell-based
Outline: (§3)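 HepG2 cells were plated at 4×10^3 cells/well in six-well plates and grown 12 h, then treated at 1.5, 3 or 6 µM for 72 h. Cells were washed in PBS, fixed in 4% paraformaldehyde and stained with 1 mg/mL DAPI for 1 min in the dark. Nuclei were viewed by fluorescence microscopy at 200×.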

[16] = tested on: HepG2; assay: Induction of apoptosis in human HepG2 cells assessed as increase in intracellular calcium level by measuring mean fluorescence intensity at 3 uM after 72 hrs by Fluo-3AM dye based flow cytometry (reference value: 1992); assay type: functional
Outline: (§4)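 HepG2 cells at 1×10^5 cells/well were grown 24 h, then treated with compound for 72 h. Cells were harvested, washed in cold PBS and resuspended in HBSS containing 10 µM Fluo-3 AM for 30 min at 37 °C in the dark. Flow cytometry used 488 nm excitation; the read-out was mean fluorescence intensity against an untreated control.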

[17] = tested on: HepG2; assay: Potency index, ratio of cisplatin IC50 to compound IC50 for human HepG2 cells; assay type: functional; outline: as §1
[18] = tested on: HepG2; assay: Induction of apoptosis in human HepG2 cells assessed as cell shrinkage at 1.5 uM after 72 hrs by Giemsa staining based fluorescent microscopic method; assay type: functional
Outline: (§5)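 HepG2 cells were seeded at 4×10^3 cells/well in 6-well plates overnight, then treated at 1.5, 3 or 6 µM for 72 h. Cells were washed in PBS, fixed in cold methanol, stained with 6% Giemsa for 5 min, rinsed with water and dried. Morphology was examined microscopically at 200×, with apoptotic cells marked in representative fields.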

[19] = tested on: HepG2; assay: Induction of apoptosis in human HepG2 cells assessed as increase in intracellular calcium level by measuring mean fluorescence intensity at 2 uM after 72 hrs by Fluo-3AM dye based flow cytometry (reference value: 1992); assay type: functional; outline: as §4
[20] = tested on: HepG2; assay: Induction of apoptosis in human HepG2 cells assessed as necrotic cells at 3 uM after 72 hrs by Annexin-V-FITC/propidium iodide staining based flow cytometry (reference value: 0.5%); assay type: functional
[21] = tested on: HepG2; assay: Induction of apoptosis in human HepG2 cells assessed as disruption of mitochondrial membrane potential by measuring mean fluorescence intensity after 72 hrs by Rh123 staining based flow cytometry; assay type: functional, cell-based
Outline: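 Mitochondrial potential: HepG2 cells (1×10^5/well, 6-well) were grown 24 h, then exposed at 2, 3 or 4 µM for 72 h. Cells were trypsinised, washed in cold PBS and loaded with 10 µg/mL rhodamine 123 for 30 min at 37 °C. After washing, flow cytometry was run (ex 488/em 530 nm); the read-out is mean fluorescence intensity.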

[22] = tested on: HepG2; assay: Induction of apoptosis in human HepG2 cells assessed as disruption of mitochondrial membrane potential by measuring mean fluorescence intensity at 3 uM after 72 hrs by Rh123 staining based flow cytometry (reference value: 26410); assay type: functional
[23] = tested on: A549; assay: Potency index, ratio of cisplatin IC50 to compound IC50 for human A549 cells; assay type: functional; outline: as §1
[24] = tested on: BGC-823; assay: Potency index, ratio of cisplatin IC50 to compound IC50 for human BGC823 cells; assay type: functional; outline: as §1
[25] = tested on: HepG2; assay: Induction of apoptosis in human HepG2 cells assessed as increase in intracellular calcium level by measuring mean fluorescence intensity at 4 uM after 72 hrs by Fluo-3AM dye based flow cytometry (reference value: 1992); assay type: functional; outline: as §4
[26] = tested on: HepG2; assay: Induction of apoptosis in human HepG2 cells assessed as nuclear fragmentation at 1.5 to 6 uM after 72 hrs by Giemsa staining based fluorescent microscopic method; assay type: functional, cell-based; outline: as §5
[27] = tested on: HepG2; assay: Induction of apoptosis in human HepG2 cells assessed as nuclear condensation at 6 uM after 72 hrs by Giemsa staining based fluorescent microscopic method; assay type: functional, cell-based; outline: as §5
[28] = tested on: HepG2; assay: Induction of apoptosis in human HepG2 cells assessed as nuclear fragmentation after 72 hrs by DAPI staining based fluorescent microscopic method; assay type: functional, cell-based; outline: as §3
[29] = tested on: HepG2; assay: Induction of apoptosis in human HepG2 cells assessed as early apoptotic cells at 3 uM after 72 hrs by Annexin-V-FITC/propidium iodide staining based flow cytometry (reference value: 3.7%); assay type: functional

Molecule C=C(C)[C@@H]1CC[C@]2(C(=O)OCc3nc(C)c(C)nc3C)CC[C@]3(C)[C@H](CC[C@@H]4[C@@]5(C)CC[C@H](OC(=O)[C@H](C)NC(=O)CNC)C(C)(C)[C@@H]5CC[C@]43C)[C@@H]12 has an Activity [1] of 6.5%, an Activity [2] of 1.1% and an Activity [3] of 29.9%. The Activity [4] was 4.8%, the “Ratio IC50” value [5] was 2 and the Activity [6] was 6.1%. For the same molecule, the IC50 [7] was 3.25 µM, the IC50 [8] was 1740 nM and the “Ratio IC50” value [9] was 2. For the same molecule, the viability at 2 µM [10] was 88%, the Flu intensity [11] was 6416 and the IC50 [12] was 1700 nM. The Activity [13] was “Dose-dependent effect”, the IC50 [14] was 10.8 µM and the Activity [15] was “Dose-dependent effect”. For the same molecule, the Flu intensity [16] was 3760, the “Ratio IC50” value [17] was 2 and the Activity [18] was “Active”. For the same molecule, the Flu intensity [19] was 2743, the Activity [20] was 1.2% and the Activity [21] was “Dose-dependent effect”. The Flu intensity [22] was 5411, the “Ratio IC50” value [23] was 2 and the “Ratio IC50” value [24] was 2. For the same molecule, the Flu intensity [25] was 6353, the Activity [26] was “Active” and the Activity [27] was “Active”. For the same molecule, the Activity [28] was “Dose-dependent effect” and the Activity [29] was 11.3%.
